Source: ChEMBL document CHEMBL4425101, “Design, Synthesis, and Characterization of Cyclic Peptidomimetics of the Inducible Nitric Oxide Synthase Binding Epitope That Disrupt the Protein-Protein Interaction Involving SPRY Domain-Containing Suppressor of Cytokine Signaling Box Protein (SPSB) 2 and Inducible Nitric Oxide Synthase” (J Med Chem, 2016)
pKd: −log10 of the molar value. The source made the active and inactive calls. The calls are words filed in the database; no cut-off is given here. Where a SMILES comes first, the peptide text is derived from it. Bridges are numbered along the chain shown (N, C = ends).

Assays:
[1] = target: T1, SPRY domain-containing SOCS box protein 2 (Mus musculus, UniProt O88838); assay: Binding affinity to recombinant GST-tagged mouse SPSB2 (12 to 224 residues) expressed in Escherichia coli BL21 (DE3) by ITC method
T1 sequence (O88838 whole entry): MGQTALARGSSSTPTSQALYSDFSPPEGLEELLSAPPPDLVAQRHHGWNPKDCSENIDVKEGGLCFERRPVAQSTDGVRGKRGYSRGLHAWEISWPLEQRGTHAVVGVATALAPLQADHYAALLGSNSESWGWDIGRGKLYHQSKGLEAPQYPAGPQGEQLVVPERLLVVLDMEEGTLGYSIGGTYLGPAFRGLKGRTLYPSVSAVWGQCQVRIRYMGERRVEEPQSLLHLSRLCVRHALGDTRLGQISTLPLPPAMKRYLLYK
Outline: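 ITC at 25 °C in 50 mM phosphate pH 7.4, 150 mM NaCl. Cell held 50 μM SPSB2, buffer-exchanged on a PD-10 column; syringe held compound from a 5 mM stock. Stirred at 1000 rpm. One 0.2 μL injection, then 29 injections of 1 μL. KD and ΔH from a nonlinear least-squares fit to a one-set-of-sites (1:1) model.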

[2] = organism: Mus musculus; assay: Inhibition of recombinant GST-tagged mouse SPSB2 (12 to 224 residues) expressed in Escherichia coli BL21 (DE3)/ full length iNOS (unknown origin) interaction in LPS/IFN-gamma-stimulated mouse BMDM assessed as reduction in iNOS level preincubated for 2 hrs measured after 1 hr by Western blot analysis
Outline: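 Lysates of cultured murine BMDM incubated 2 h with 2.5 μg/mL GST-SPSB2 SPRY domain or GST alone, with or without 10 μM peptidomimetic. Then 1 h with glutathione Sepharose beads to pull down the complex. Bound iNOS detected by reducing SDS-PAGE, anti-iNOS immunoblot and ECL. Membrane reprobed with anti-GST to check loading.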

[3] = target: T2, SPRY domain-containing SOCS box protein 2 (Mus musculus) (UniProt O88838); assay: Binding affinity to recombinant GST-tagged mouse SPSB2 (12 to 224 residues) expressed in Escherichia coli BL21 (DE3) assessed as association rate by SPR analysis
T2 sequence (whole entry): T1 sequence (O88838 whole entry)
Outline: (§1)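 SPSB2 amine-coupled to a CM5 sensor chip. Peptidomimetics flowed over at increasing concentrations in running buffer (10 mM HEPES, 150 mM NaCl, 3 mM EDTA, 0.05% Tween 20, pH 7.4) at 25 °C. Sensorgrams fitted to a single-site binding model.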

[4] = target: T2, SPRY domain-containing SOCS box protein 2 (Mus musculus); assay: Binding affinity to mouse 5-F-Trp-SPSB2 assessed as induction of sharpening of Trp207 resonance by measuring increase in peak height at protein to compound molar ratio of 1:5 by 19F-NMR spectroscopy
Outline: (§2)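 19F NMR of 5F-Trp-labelled SPSB2 with added peptidomimetic, recorded at 30 °C and 564 MHz on a cryoprobe tuned to 19F.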

[5] = target: T2, SPRY domain-containing SOCS box protein 2 (Mus musculus); assay: Binding affinity to mouse 5-F-Trp-SPSB2 assessed as downward shift of Trp207 residue resonance at protein to compound molar ratio of 1:5 by 19F-NMR spectroscopy; outline: as §2
[6] = target: T2, SPRY domain-containing SOCS box protein 2 (Mus musculus); assay: Binding affinity to recombinant GST-tagged mouse SPSB2 (12 to 224 residues) expressed in Escherichia coli BL21 (DE3) assessed as dissociation rate by SPR analysis; outline: as §1
[7] = target: T1, SPRY domain-containing SOCS box protein 2; assay: Binding affinity to recombinant GST-tagged mouse SPSB2 (12 to 224 residues) expressed in Escherichia coli BL21 (DE3) by SPR analysis; outline: as §1
[8] = target: T2, SPRY domain-containing SOCS box protein 2 (Mus musculus); assay: Ratio of Kd for recombinant GST-tagged mouse SPSB2 (12 to 224 residues) expressed in Escherichia coli BL21 (DE3) by ITC method to Kd for recombinant GST-tagged mouse SPSB2 (12 to 224 residues) expressed in Escherichia coli BL21 by SPR analysis
[9] = target: T2, SPRY domain-containing SOCS box protein 2 (Mus musculus); assay: Potency index, ratio of Ac-DINNNNH2 Kd to compound Kd for recombinant GST-tagged mouse SPSB2 (12 to 224 residues) expressed in Escherichia coli BL21 (DE3) by SPR analysis

| Compound | pKd [1] | Inhibition of SPSB2-iNOS interaction (qualitative) [2] | K [3] | Activity [5] | K [6] | pKd [7] | also measured |
| --- | --- | --- | --- | --- | --- | --- | --- |
| CC[C@@H](C)[C@@H]1NC(=O)[C@H](CC(=O)O)OCCNC(=O)[C@@H](CC(N)=O)NC(=O)[C@@H](CC(N)=O)NC(=O)[C@@H](CC(N)=O)NC1=O | – | Active | 4.7 ×10⁵ /M/s | inactive | 26 ×10⁻² /s | – | Activity [4]: 25% |
| CC[C@H](C)[C@@H]1NC(=O)[C@@H](CC(=O)O)OCC(=O)N(C)NC(=O)[C@H](CC(N)=O)NC(=O)[C@H](CC(N)=O)NC(=O)[C@H](CC(N)=O)NC1=O | 7.08 | – | – | – | – | 7.00 | – |
| CC[C@H](C)[C@@H]1NC(=O)[C@@H](CC(=O)O)OCC(=O)N(C)NC(=O)[C@H](CC(N)=O)NC(=O)[C@H](CC(N)=O)NC(=O)[C@@H](CC(N)=O)NC1=O | – | Active | 11.9 ×10⁵ /M/s | Active | 8 ×10⁻² /s | – | – |
| CC[C@H](C)[C@@H]1NC(=O)[C@H](CC(=O)O)NC(=O)[C@H](C(C)C)NC(=O)[C@@H](NC(C)=O)CSSC[C@@H](C(N)=O)NC(=O)[C@H](CC(N)=O)NC(=O)[C@H](CC(N)=O)NC(=O)[C@H](CC(N)=O)NC1=O (Ac-CVDINNNC-NH2; disulfide 1-8) | – | – | – | Active | – | – | – |
| CC[C@H](C)[C@@H]1NC(=O)[C@@H](CC(=O)O)NC(=O)c2ccccc2NC(=O)[C@H](CC(N)=O)NC(=O)[C@H](CC(N)=O)NC(=O)[C@@H](CC(N)=O)NC1=O | – | Active | 11 ×10⁵ /M/s | Active | 6 ×10⁻² /s | – | – |
| CC[C@H](C)[C@@H]1NC(=O)[C@H](CC(=O)O)OCCNC(=O)[C@H](CC(N)=O)NC(=O)[C@H](CC(N)=O)NC(=O)[C@H](CC(N)=O)NC1=O | 6.35 | – | – | – | – | 6.33 | – |

Continued, in another order:

| pKd [1] | Inhibition of SPSB2-iNOS interaction (qualitative) [2] | K [3] | Activity [5] | K [6] | pKd [7] | Compound | also measured |
| --- | --- | --- | --- | --- | --- | --- | --- |
| 7.89 | – | – | – | – | – | H-KEEKDINNNVKKT-OH | – |
| 7.31 | – | – | – | – | 7.27 | CC[C@H](C)[C@@H]1NC(=O)[C@H](CC(=O)O)NC(=O)c2ccccc2NC(=O)[C@H](CC(N)=O)NC(=O)[C@H](CC(N)=O)NC(=O)[C@H](CC(N)=O)NC1=O | – |
| 7.35 | – | – | – | – | 7.54 | CC[C@H](C)[C@@H]1NC(=O)[C@@H](CC(=O)O)OCc2ccccc2NC(=O)[C@H](CC(N)=O)NC(=O)[C@H](CC(N)=O)NC(=O)[C@H](CC(N)=O)NC1=O | – |
| – | Active | 8.6 ×10⁵ /M/s | Active | 2 ×10⁻² /s | – | CC[C@H](C)[C@@H]1NC(=O)[C@@H](CC(=O)O)OCc2ccccc2NC(=O)[C@H](CC(N)=O)NC(=O)[C@H](CC(N)=O)NC(=O)[C@@H](CC(N)=O)NC1=O | Ratio [8]: 1.5; Ratio [9]: 10 |
